{
  "source": "ChEMBL document CHEMBL4406880",
  "about": "“Design, synthesis, and bioactivity of dihydropyrimidine derivatives as kinesin spindle protein inhibitors” (Bioorg Med Chem, 2019)",
  "assay_type_in_all_cases": "functional",
  "key": {"MDA-MB-468": {"system": "MDA-MB-468", "test": "Growth inhibition of human MDA-MB-468 cells assessed as cell viability at 0.001 uM incubated for 48 hrs by sulforhodamine B assay relative to control", "conditions": "MDA-MB-468, 48 h, read-out: Activity"}, "IGROV-1": {"system": "IGROV-1", "test": "Growth inhibition of human IGROV1 cells incubated for 48 hrs by sulforhodamine B assay", "conditions": "IGROV-1, 48 h", "procedure,_shortened": "(§1)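 NCI-60 five-dose SRB assay in RPMI 1640 with 5% FBS, 37 °C, 5% CO2. Compound given at five tenfold dilutions, 0.01–100 µM, for 48 h. Adherent cells fixed with TCA, suspension cells with 16% final TCA. Bound SRB read at 515 nm and growth calculated against time-zero and untreated controls. GI50 taken from dose–response curves as the concentration giving a 50% decrease in net cell growth.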"}, "OVCAR-5": {"system": "OVCAR-5", "test": "Growth inhibition of human OVCAR5 cells assessed as cell viability at 100 uM incubated for 48 hrs by sulforhodamine B assay", "conditions": "OVCAR-5, 48 h, read-out: Activity"}, "HOP-92 [1]": {"system": "HOP-92", "test": "Growth inhibition of human HOP92 cells assessed as cell viability at 1 uM incubated for 48 hrs by sulforhodamine B assay", "conditions": "HOP-92, 48 h, read-out: Activity"}, "CAKI-1": {"system": "CAKI-1", "test": "Growth inhibition of human Caki1 cells assessed as cell viability at 1 uM incubated for 48 hrs by sulforhodamine B assay", "conditions": "CAKI-1, 48 h, read-out: Activity"}, "UACC-257 [2]": {"system": "UACC-257", "test": "Growth inhibition of human UACC257 cells assessed as cell viability at 100 uM incubated for 48 hrs by sulforhodamine B assay", "conditions": "UACC-257, 48 h, read-out: Activity"}, "U-251": {"system": "U-251", "test": "Growth inhibition of human U251 cells assessed as cell viability at 1 uM incubated for 48 hrs by sulforhodamine B assay", "conditions": "U-251, 48 h, read-out: Activity"}, "OVCAR-8": {"system": "OVCAR-8", "test": "Growth inhibition of human OVCAR8 cells assessed as cell viability at 100 uM incubated for 48 hrs by sulforhodamine B assay", "conditions": "OVCAR-8, 48 h, read-out: Activity"}, "HCT-15": {"system": "HCT-15", "test": "Growth inhibition of human HCT15 cells assessed as cell viability at 0.001 uM incubated for 48 hrs by sulforhodamine B assay relative to control", "conditions": "HCT-15, 48 h, read-out: Activity"}, "A498": {"system": "A498", "test": "Growth inhibition of human A498 cells assessed as cell viability at 0.1 uM incubated for 48 hrs by sulforhodamine B assay", "conditions": "A498, 48 h, read-out: Activity", "procedure,_shortened": "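NCI-60 five-dose mode: five tenfold dilutions (0.01, 0.1, 1, 10, 100 µM) are applied for 48 h to cells in RPMI 1640 with 5% FBS at 37 °C. Endpoint is TCA fixation with sulforhodamine B read at 515 nm. % growth comes from the 0 h and control absorbances. GI50 is the concentration giving a 50% reduction in net cell growth.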"}, "SK-MEL-28": {"system": "SK-MEL-28", "test": "Growth inhibition of human SK-MEL-28 cells assessed as cell viability at 1 uM incubated for 48 hrs by sulforhodamine B assay", "conditions": "SK-MEL-28, 48 h, read-out: Activity"}, "COLO 205 [3]": {"system": "COLO 205", "test": "Growth inhibition of human COLO205 cells assessed as cell viability at 1 uM incubated for 48 hrs by sulforhodamine B assay", "conditions": "COLO 205, 48 h, read-out: Activity"}, "HL-60(TB)": {"system": "HL-60(TB)", "test": "Growth inhibition of human HL-60(TB) cells assessed as cell viability at 100 uM incubated for 48 hrs by sulforhodamine B assay", "conditions": "HL-60, 48 h, read-out: Activity", "procedure,_shortened": "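NCI-60 five-dose assay, SRB end-point, same culture conditions. Compound is tested at tenfold dilutions of 0.01, 0.1, 1, 10 and 100 µM for 48 h at 37 °C, with DMSO/PBS vehicle controls. Percentage growth at each concentration is taken against untreated cells and a time-zero plate. GI50 is 50% net growth decrease, TGI is total growth inhibition, and LC50 is 50% loss of initial cells.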"}, "SK-MEL-5": {"system": "SK-MEL-5", "test": "Growth inhibition of human SK-MEL-5 cells incubated for 48 hrs by sulforhodamine B assay", "conditions": "SK-MEL-5, 48 h", "procedure,_shortened": "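NCI-60 five-dose SRB assay. Cells were exposed for 48 h to tenfold dilutions of 0.01, 0.1, 1, 10 and 100 µM, in RPMI 1640 with 5% FBS. Plates fixed with TCA at the time of drug addition served as the time-zero reference. GI50 is the concentration giving a 50% reduction in net growth. TGI is total growth inhibition. LC50 is a net 50% loss of the initial cells.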"}, "MOLT-4": {"system": "MOLT-4", "test": "Growth inhibition of human MOLT4 cells assessed as cell viability at 1 uM incubated for 48 hrs by sulforhodamine B assay", "conditions": "MOLT-4, 48 h, read-out: Activity"}, "EKVX": {"system": "EKVX", "test": "Growth inhibition of human EKVX cells assessed as cell viability at 100 uM incubated for 48 hrs by sulforhodamine B assay", "conditions": "read-out: Activity"}, "SK-OV-3": {"system": "SK-OV-3", "test": "Growth inhibition of human SKOV3 cells assessed as cell viability at 0.1 uM incubated for 48 hrs by sulforhodamine B assay", "conditions": "SK-OV-3, 48 h, read-out: Activity"}, "MDA-MB-435": {"system": "MDA-MB-435", "test": "Growth inhibition of human MDA-MB-435 cells incubated for 48 hrs by sulforhodamine B assay", "conditions": "MDA-MB-435, 48 h", "procedure,_shortened": "as §1"}, "SK-MEL-2": {"system": "SK-MEL-2", "test": "Growth inhibition of human SK-MEL-2 cells assessed as cell viability at 1 uM incubated for 48 hrs by sulforhodamine B assay", "conditions": "SK-MEL-2, 48 h, read-out: Activity"}, "HOP-92 [4]": {"system": "HOP-92", "test": "Growth inhibition of human HOP92 cells assessed as cell viability at 0.001 uM incubated for 48 hrs by sulforhodamine B assay relative to control", "conditions": "HOP-92, 48 h, read-out: Activity"}, "COLO 205 [5]": {"system": "COLO 205", "test": "Growth inhibition of human COLO205 cells assessed as cell viability at 0.1 uM incubated for 48 hrs by sulforhodamine B assay", "conditions": "COLO 205, 48 h, read-out: Activity"}, "MDA-MB-231": {"system": "MDA-MB-231", "test": "Growth inhibition of human MDA-MB-231 cells incubated for 48 hrs by sulforhodamine B assay", "conditions": "MDA-MB-231, 48 h", "procedure,_shortened": "as §1"}, "SR": {"system": "SR", "test": "Growth inhibition of human SR cells assessed as cell viability at 0.1 uM incubated for 48 hrs by sulforhodamine B assay", "conditions": "read-out: Activity"}, "UACC-257 [6]": {"system": "UACC-257", "test": "Growth inhibition of human UACC257 cells assessed as cell viability at 1 uM incubated for 48 hrs by sulforhodamine B assay", "conditions": "UACC-257, 48 h, read-out: Activity"}, "[7]": {"conditions": "read-out: LC50 (the source's name)"}, "[8]": {"conditions": "read-out: pLC50 (the source's name) (converted)"}},
  "data": [
    {"smiles": "CC1=C(C(=O)OCc2ccccc2)C(c2ccc3c(c2)OCO3)n2c(nc3ccccc32)N1", "note": "(racemic)", "values": [
      {"measurement": "viability at 0.001 µM", "setting": "MDA-MB-468", "result": 90, "unit": "%"},
      {"measurement": "GI50", "setting": "IGROV-1; read-out: GI50", "result": 0.62, "unit": "µM"},
      {"measurement": "CC50", "setting": "IGROV-1; [7]", "result": "> 100", "unit": "µM"},
      {"measurement": "TGI", "setting": "IGROV-1; read-out: TGI", "result": "> 100", "unit": "µM"},
      {"measurement": "GI50", "setting": "IGROV-1; read-out: pGI50 (converted)", "result": 0.617, "unit": "µM"},
      {"measurement": "CC50", "setting": "IGROV-1; [8]", "result": "> 100", "unit": "µM"},
      {"measurement": "TGI", "setting": "IGROV-1; read-out: pTGI", "result": "> 100", "unit": "µM"},
      {"measurement": "viability at 100 µM", "setting": "OVCAR-5", "result": 51, "unit": "%"},
      {"measurement": "viability at 1 µM", "setting": "HOP-92 [1]", "result": 41, "unit": "%"},
      {"measurement": "viability at 1 µM", "setting": "CAKI-1", "result": 20, "unit": "%"},
      {"measurement": "viability at 100 µM", "setting": "UACC-257 [2]", "result": 46, "unit": "%"},
      {"measurement": "viability at 1 µM", "setting": "U-251", "result": 26, "unit": "%"},
      {"measurement": "viability at 100 µM", "setting": "OVCAR-8", "result": 14, "unit": "%"},
      {"measurement": "viability at 0.001 µM", "setting": "HCT-15", "result": 92, "unit": "%"},
      {"measurement": "viability at 0.1 µM", "setting": "A498", "result": 95, "unit": "%"},
      {"measurement": "viability at 1 µM", "setting": "SK-MEL-28", "result": 63, "unit": "%"},
      {"measurement": "viability at 1 µM", "setting": "COLO 205 [3]", "result": 28, "unit": "%"},
      {"measurement": "viability at 100 µM", "setting": "HL-60(TB)", "result": 9, "unit": "%"},
      {"measurement": "GI50", "setting": "SK-MEL-5; read-out: GI50", "result": 0.54, "unit": "µM"},
      {"measurement": "CC50", "setting": "SK-MEL-5; [7]", "result": "> 100", "unit": "µM"},
      {"measurement": "TGI", "setting": "SK-MEL-5; read-out: TGI", "result": "> 100", "unit": "µM"},
      {"measurement": "GI50", "setting": "SK-MEL-5; read-out: pGI50 (converted)", "result": 0.537, "unit": "µM"},
      {"measurement": "CC50", "setting": "SK-MEL-5; [8]", "result": "> 100", "unit": "µM"},
      {"measurement": "TGI", "setting": "SK-MEL-5; read-out: pTGI", "result": "> 100", "unit": "µM"},
      {"measurement": "viability at 1 µM", "setting": "MOLT-4", "result": 43, "unit": "%"},
      {"measurement": "viability at 100 µM", "setting": "EKVX", "result": 29, "unit": "%"},
      {"measurement": "viability at 0.1 µM", "setting": "SK-OV-3", "result": 97, "unit": "%"},
      {"measurement": "GI50", "setting": "MDA-MB-435; read-out: GI50", "result": 0.08, "unit": "µM"},
      {"measurement": "LC50", "setting": "MDA-MB-435; read-out: LC50", "result": "> 100", "unit": "µM"},
      {"measurement": "TGI", "setting": "MDA-MB-435; read-out: TGI", "result": 0.35, "unit": "µM"},
      {"measurement": "GI50", "setting": "MDA-MB-435; read-out: pGI50 (converted)", "result": 0.0851, "unit": "µM"},
      {"measurement": "LC50", "setting": "MDA-MB-435; read-out: pLC50 (converted)", "result": "> 100", "unit": "µM"},
      {"measurement": "TGI", "setting": "MDA-MB-435; read-out: pTGI (converted)", "result": 0.347, "unit": "µM"},
      {"measurement": "viability at 1 µM", "setting": "SK-MEL-2", "result": 52, "unit": "%"},
      {"measurement": "viability at 0.001 µM", "setting": "HOP-92 [4]", "result": 67, "unit": "%"},
      {"measurement": "viability at 0.1 µM", "setting": "COLO 205 [5]", "result": 101, "unit": "%"},
      {"measurement": "GI50", "setting": "MDA-MB-231; read-out: GI50", "result": 85.7, "unit": "µM"},
      {"measurement": "CC50", "setting": "MDA-MB-231; [7]", "result": "> 100", "unit": "µM"},
      {"measurement": "TGI", "setting": "MDA-MB-231; read-out: TGI", "result": "> 100", "unit": "µM"},
      {"measurement": "GI50", "setting": "MDA-MB-231; read-out: pGI50 (converted)", "result": 85.1, "unit": "µM"},
      {"measurement": "CC50", "setting": "MDA-MB-231; [8]", "result": "> 100", "unit": "µM"},
      {"measurement": "TGI", "setting": "MDA-MB-231; read-out: pTGI", "result": "> 100", "unit": "µM"},
      {"measurement": "viability at 0.1 µM", "setting": "SR", "result": 75, "unit": "%"},
      {"measurement": "viability at 1 µM", "setting": "UACC-257 [6]", "result": 50, "unit": "%"}
    ]}
  ]
}
